Results published in ChEMBL document CHEMBL1687750, “Nonclinical pharmacokinetics of oseltamivir and oseltamivir carboxylate in the central nervous system” (Antimicrob Agents Chemother, 2009).

Experiments:
Plasma [1] = experiment: Cmax in perfused Sprague-Dawley rat plasma assessed as active metabolite oseltamivir carboxylate level at 30 mg/kg, iv; format: ADME, organism-based; parameters: dose 30 mg/kg, route intravenous; conditions: in vivo
In short: (§1)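 Nonfasted adult rats received 30 mg/kg in aqueous 0.9% NaCl (pH 4.0) by slow tail-vein injection over 20–30 s. Groups were sampled at 5 min and 0.25, 0.5, 1, 2, 4 and 8 h, with 4–5 rats per time point, under terminal isoflurane. Blood was taken by heart puncture and CSF from the cisterna magna. Brains were homogenized either unperfused or after transcardial saline perfusion. Samples were assayed by LC-MS/MS, and pooled composite data were analyzed noncompartmentally.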

[2] = AUC ratio in brain to plasma in perfused Sprague-Dawley rat at 30 mg/kg, iv; format: ADME, organism-based; parameters: dose 30 mg/kg, route intravenous; conditions: brain and plasma, read-out: Ratio AUC; in short: as §1
Plasma [3] = experiment: AUC (0 to 8 hrs) after iv dose in non-perfused Sprague-Dawley rat plasma assessed as active metabolite oseltamivir carboxylate level at 30 mg/kg; conditions: in vivo
[4] = Prodrug conversion in 7 days old female rat brain S9 fractions assessed as conversion of oseltamivir to oseltamivir carboxylate; format: ADME, tissue-based
In short: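 S9 from brain or liver (rat S9 made by homogenizing tissue in ~4 ml Tris-sucrose buffer per g, supernatant after 9,000 × g at 10°C; pooled human brain and liver S9 also used), protein by bicinchoninic acid assay. Oseltamivir: triplicate, 10 μM 14C-oseltamivir final, 1.0 mg S9 protein, 100 mM Tris-HCl pH 7.4, 30 min at 37°C, quenched with TCA-acetonitrile.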

[5] = Prodrug conversion in 42 days old female rat brain S9 fractions assessed as conversion of oseltamivir to oseltamivir carboxylate; format: ADME, tissue-based
In short: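 Rat brain or liver S9 (9,000 × g supernatant; 1.0 mg protein) was incubated in triplicate with 10 µM 14C-oseltamivir (final) in 100 mM Tris-HCl pH 7.4 for 30 min at 37°C. Reactions were quenched with TCA-acetonitrile, and the fraction converted to OC was measured by radioflow HPLC with fractionation. Rate was calculated as (pmol/ml substrate × fraction hydrolyzed)/(mg protein/ml × time), minus the no-protein background.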

[6] = Prodrug conversion in 7 days old female rat brain S9 fractions assessed as paranitrophenol generation rate assessed per mg of protein per min; format: ADME, tissue-based

| SMILES | Cmax (Plasma [1]) | Kp [2] | AUC (Plasma [3]) | Activity [4] | Activity [5] | Activity [6] |
| --- | --- | --- | --- | --- | --- | --- |
| CCC(CC)O[C@@H]1C=C(C(=O)O)C[C@H](N)[C@H]1NC(C)=O [OSELTAMIVIR CARBOXYLATE] | 6300 ng/mL | < 0.004 | 13600 | – | – | – |
| CCOC(=O)C1=C[C@@H](OC(CC)CC)[C@H](NC(C)=O)[C@@H](N)C1 [OSELTAMIVIR] | – | – | – | < 0.06% | 0.18% | 92 nmol |
